Results reported in ChEMBL document CHEMBL1687827, “Profiling the Aspergillus fumigatus proteome in response to caspofungin” (2011).
Calls of active or inactive are those of the source. No cut-off for these calls is given here.

Tests used:
Aspergillus fumigatus [1] = assay: Induction of change in choline oxidase (CodA), putative protein level in iTRAQ-116 labelled secreted fraction of drug-susceptible Aspergillus fumigatus KU80 delta-akuB at 0.12 ug/ml after 48 hrs in YPD medium by MS (MS/MS) analysis relative to control; type: functional
Outline: (§1)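 Conidia at 1 × 10⁵/ml grown shaking at 37°C in YPD with or without 0.12 μg/ml caspofungin; mycelia filtered at 24 or 48 h. Secreted fraction taken from the filtrate; cell wall/plasma membrane pellet recovered after French-press lysis and a 5,000 × g spin. Proteins trypsin-digested and iTRAQ-labelled, drug vs no-drug channels at each time, then 2D LC-MS/MS. Protein ratio is the median of ratios from uniquely assigned peptides after median normalization.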

Aspergillus fumigatus [2] = assay: Induction of change in transcriptional repressor TupA/RocA, putative protein level in iTRAQ-118 labelled cell wall fraction of drug-susceptible Aspergillus fumigatus KU80 delta-akuB at 0.12 ug/ml after 24 hrs in YPD medium by MS (MS/MS) analysis relative to control; type: functional
Outline: (§2)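 Conidia (1 × 10⁵/ml) grown in YPD, 37°C, 225 rpm, ± 0.12 μg/ml caspofungin; filtrate taken as secreted fraction, French-press lysate 5,000 × g pellet as cell wall/plasma membrane. Trypsin digests 8-plex iTRAQ-labelled (drug-free channels as references), pooled, 2D-chromatography, MS/MS. Median-normalized; protein ratio = median of unique-peptide ratios, log2 normalized.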

Aspergillus fumigatus [3] = assay: Induction of change in phosphoglycerate kinase PgkA, putative protein level in iTRAQ-118 labelled cell wall fraction of drug-resistant Aspergillus fumigatus EMFR-S678P at 0.12 ug/ml after 24 hrs in YPD medium by MS (MS/MS) analysis relative to control; type: functional
Outline: (§3)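 Conidia at 1 × 10⁵/ml were grown at 37°C, shaking at 225 rpm, in YPD with or without 0.12 μg/ml caspofungin for 24 or 48 h. The culture filtrate was kept as the secreted fraction. Mycelia were lysed by French press in HEPES/glycerol/EDTA/PMSF/DTT buffer, and the 5,000 × g pellet was washed to give CW/PM. Proteins were reduced, alkylated and trypsin-digested at 37°C overnight, then iTRAQ-labelled and run by 2D LC-MS/MS. Ratios are the median of unique-peptide ratios, median-normalized, versus the no-drug control.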

Aspergillus fumigatus [4] = assay: Induction of change in extracellular conserved serine-rich protein level in iTRAQ-116 labelled secreted fraction of drug-resistant Aspergillus fumigatus EMFR-S678P at 0.12 ug/ml after 48 hrs in YPD medium by MS (MS/MS) analysis relative to control; type: functional; outline: as §3
Aspergillus fumigatus [5] = assay: Induction of change in 40S ribosomal protein S3Ae protein level in iTRAQ114 labelled cell wall fraction of drug-susceptible Aspergillus fumigatus KU80 delta-akuB at 0.12 ug/ml after 24 hrs in YPD medium by MS (MS/MS) analysis relative to control; type: functional; outline: as §1
Aspergillus fumigatus [6] = assay: Induction of change in 60s ribosomal protein yl6 protein level in iTRAQ114 labelled cell wall fraction of drug-susceptible Aspergillus fumigatus KU80 delta-akuB at 0.12 ug/ml after 24 hrs in YPD medium by MS (MS/MS) analysis relative to control; type: functional; outline: as §1
Aspergillus fumigatus [7] = assay: Induction of change in Mn superoxide dismutase MnSOD protein level in iTRAQ114 labelled cell wall fraction of drug-susceptible Aspergillus fumigatus KU80 delta-akuB at 0.12 ug/ml after 24 hrs in YPD medium by MS (MS/MS) analysis relative to control; type: functional; outline: as §1
Aspergillus fumigatus [8] = assay: Induction of change in 14-alpha sterol demethylase Cyp51A protein level in iTRAQ-118 labelled cell wall fraction of drug-resistant Aspergillus fumigatus EMFR-S678P at 0.12 ug/ml after 48 hrs in YPD medium by MS (MS/MS) analysis relative to control; type: functional; outline: as §3
Aspergillus fumigatus [9] = assay: Induction of change in 14-alpha sterol demethylase Cyp51A protein level in iTRAQ-118 labelled cell wall fraction of drug-resistant Aspergillus fumigatus EMFR-S678P at 0.12 ug/ml after 24 hrs in YPD medium by MS (MS/MS) analysis relative to control; type: functional, organism-based; outline: as §3
Aspergillus fumigatus [10] = assay: Antifungal activity against drug-resistant Aspergillus fumigatus EMFR-S678P assessed as change in hyphal morphology by RPMI medium; type: functional; details: read-out: MEC
Outline: (§4)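 CLSI M38-A2 broth microdilution, run in triplicate in RPMI or YPD medium as the line specifies. Caspofungin was dissolved in sterile water. The minimum effective concentration (MEC) was the lowest concentration giving a significant change in hyphal morphology visible to the eye.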

Aspergillus fumigatus [11] = assay: Antifungal activity against drug-susceptible Aspergillus fumigatus KU80 delta-akuB assessed as change in hyphal morphology by RPMI medium; type: functional; details: read-out: MEC; outline: as §4
Aspergillus fumigatus [12] = assay: Antifungal activity against drug-resistant Aspergillus fumigatus EMFR-S678P assessed as change in hyphal morphology by YPD medium; type: functional; details: read-out: MEC; outline: as §4
Aspergillus fumigatus [13] = assay: Induction of change in cytochrome c oxidase polypeptide vib protein level in iTRAQ-118 labelled cell wall fraction of drug-resistant Aspergillus fumigatus EMFR-S678P at 0.12 ug/ml after 24 hrs in YPD medium by MS (MS/MS) analysis relative to control; type: functional, organism-based; outline: as §3
Aspergillus fumigatus [14] = assay: Induction of change in cytochrome b5, putative protein level in iTRAQ114 labelled secreted fraction of drug-resistant Aspergillus fumigatus EMFR-S678P at 0.12 ug/ml after 24 hrs in YPD medium by MS (MS/MS) analysis relative to control; type: functional; outline: as §3
Aspergillus fumigatus [15] = assay: Induction of change in molecular chaperone and allergen Mod-E/Hsp90/Hsp1 protein level in iTRAQ-116 labelled secreted fraction of drug-resistant Aspergillus fumigatus EMFR-S678P at 0.12 ug/ml after 48 hrs in YPD medium by MS (MS/MS) analysis relative to control; type: functional; outline: as §3
Aspergillus fumigatus [16] = assay: Induction of change in isocitrate dehydrogenase Idp1, putative protein level in iTRAQ-118 labelled cell wall fraction of drug-susceptible Aspergillus fumigatus KU80 delta-akuB at 0.12 ug/ml after 24 hrs in YPD medium by MS (MS/MS) analysis relative to control; type: functional; outline: as §2
Aspergillus fumigatus [17] = assay: Induction of change in cell wall glucanase (Utr2), putative protein level in iTRAQ-118 labelled cell wall fraction of drug-susceptible Aspergillus fumigatus KU80 delta-akuB at 0.12 ug/ml after 24 hrs in YPD medium by MS (MS/MS) analysis relative to control; type: functional; outline: as §1
Aspergillus fumigatus [18] = assay: Induction of change in ribosomal protein L26 gene expression in drug-susceptible Aspergillus fumigatus KU80 delta-akuB at 0.12 ug/ml after 24 hrs in YPD medium by microarray analysis relative to control; type: functional
Outline: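 Mycelia grown from 1 × 10⁵ conidia/ml in YPD at 37°C, 225 rpm, with or without 0.12 μg/ml caspofungin. Total RNA extracted, DNase-treated; 2 μg labelled per TIGR SOP M007 for whole-genome array hybridization. Three independent experiments with dye flip (6 replicates); >2-fold change deemed significant.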

Aspergillus fumigatus [19] = assay: Induction of change in ubiquinol-cytochrome C reductase complex core protein 2, putative protein level in iTRAQ-118 labelled cell wall fraction of drug-susceptible Aspergillus fumigatus KU80 delta-akuB at 0.12 ug/ml after 24 hrs in YPD medium by MS (MS/MS) analysis relative to control; type: functional; outline: as §2

In the case of `CC[C@H](C)C[C@H](C)CCCCCCCCC(=O)N[C@H]1C[C@@H](O)[C@@H](NCCN)NC(=O)[C@@H]2[C@@H](O)CCN2C(=O)[C@H]([C@H](O)CCN)NC(=O)[C@H]([C@H](O)[C@@H](O)c2ccc(O)cc2)NC(=O)[C@@H]2C[C@@H](O)CN2C(=O)[C@H]([C@@H](C)O)NC1=O` [CASPOFUNGIN], the “fold change (FC)” value (Aspergillus fumigatus [1]) is reported as -2, the “fold change (FC)” value (Aspergillus fumigatus [2]) is reported as -2.1 and the “fold change (FC)” value (Aspergillus fumigatus [3]) is reported as -1.15. The “fold change (FC)” value (Aspergillus fumigatus [4]) was -1.07, the “fold change (FC)” value (Aspergillus fumigatus [5]) was 2.3 and the “fold change (FC)” value (Aspergillus fumigatus [6]) was 1.6. For the same molecule, the “fold change (FC)” value (Aspergillus fumigatus [7]) was -1.2, the “fold change (FC)” value (Aspergillus fumigatus [8]) was 1.07 and the Activity (Aspergillus fumigatus [9]) was “inactive”. The minimal effective concentration (Aspergillus fumigatus [10]) was greater than 16 µg/mL, the minimal effective concentration (Aspergillus fumigatus [11]) was 0.25 µg/mL and the minimal effective concentration (Aspergillus fumigatus [12]) was greater than 16 µg/mL. For the same molecule, the Activity (Aspergillus fumigatus [13]) was “inactive”, the “fold change (FC)” value (Aspergillus fumigatus [14]) was -1.32 and the “fold change (FC)” value (Aspergillus fumigatus [15]) was -1.07. For the same molecule, the “fold change (FC)” value (Aspergillus fumigatus [16]) was -2.1, the “fold change (FC)” value (Aspergillus fumigatus [17]) was -3 and the “fold change (FC)” value (Aspergillus fumigatus [18]) was 5.3. For the same molecule, the “fold change (FC)” value (Aspergillus fumigatus [19]) was -2.
